{"source": "ChEMBL document CHEMBL3745659", "about": "“Synthesis and Characterization of 4,11-Diaminoanthra[2,3-b]furan-5,10-diones: Tumor Cell Apoptosis through tNOX-Modulated NAD(+)/NADH Ratio and SIRT1” (J Med Chem, 2015)", "system": "AGS", "assay": "Induction of apoptosis in human AGS cells assessed as late apoptotic cells at 0.1 uM after 24 hrs by annexin V-FITC staining-based flow cytometric analysis (Rvb=0.3%)", "format": "functional", "how_it_was_run": "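AGS cells exposed to compound for 24 h; Annexin V-FITC staining and flow cytometry used to give percentage of apoptotic cells; mean ± S.E. from at least three independent experiments.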"}
{"molecule": "CNCCNc1c2c(c(NCCNC)c3occc13)C(=O)c1ccccc1C2=O", "values": [{"measurement": "Activity", "result": 1.5, "unit": "%"}]}
